These results are taken from ChEMBL document CHEMBL1140640, “C-geranyl compounds from Paulownia tomentosa fruits” (J Nat Prod, 2007).

Data set [1] is described as follows: Cytotoxicity against rat WB344 cells after 24 hrs. It counts as cell-based. The note with it: WB344, 24 h. A digest of the protocol:
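Epithelioid cells were cultured in DMEM ~24 h, exposed 24 h to DMSO-dissolved compounds, then to neutral red for 3 h. After formaldehyde/CaCl2 fixation, dye was extracted in acidified ethanol and read at 540 nm. Inhibition = (1 − T/C) × 100 against control OD540; IC50 taken from dose-response curves.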

Data set [2] concerns Radical scavenging activity. Kind of data set: Antioxidant activity assessed as DPPH radical scavenging activity at 10 uM by TEAC assay. The data set is classed as functional. In a few lines:
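Test solutions of 10 µM in MeOH were mixed 0.2 mL to 1.8 mL with methanolic DPPH at 22 mg/L. Absorbance at 517 nm was read every minute for 5 min, then every 5 min up to 30 min. Activity was followed over time and expressed as Trolox equivalent antioxidant capacity (TEAC).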

A short description of data set [3]: Cytotoxicity against rat WB344 cells at 25 uM after 24 hrs. The data set is classed as cell-based. The note with it: wb344, 24 h. A digest of the protocol:
(§1)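 Neutral red uptake: cells in DMEM were grown ~24 h, then given compounds in DMSO for 24 h, then NR-containing medium ([…] as printed) for 3 h. Cells were PBS-washed, fixed 15 min in 0.5% formaldehyde/1% CaCl2, and dye extracted in 1% HOAc/50% EtOH with 20 min shaking. Read at A540 as % of DMSO control; mean of three independent measurements.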

Data set [4] is described as follows: Cytotoxicity against rat WB344 cells at 5 uM after 24 hrs. It counts as cell-based. The note with it: wb344, 24 h. A digest of the protocol:
as §1

A short description of data set [5]: Cytotoxicity against rat WB344 cells at 100 uM after 24 hrs. The data set is classed as cell-based. The conditions noted are these: wb344, 24 h. In a few lines: as §1

In the case of `CC(C)=CCC/C(C)=C/Cc1c(O)cc2c(c1O)C(=O)C[C@@H](c1ccc(O)c(O)c1)O2` [NYMPHAEOL A], the IC50 (commonly the concentration at which inhibition is half-maximal) in data set [1] came to 14.3 µM. In addition, the Trolox equivalent antioxidant capacity (TEAC) in data set [2] was determined as 5.2. For the same compound, the Activity in data set [3] was found to be 57%; in data set [4], 98%; in data set [5] it was 2%.
Take `C=C(C)C(O)CC/C(C)=C/Cc1c(O)cc2c(c1O)C(=O)[C@H](O)[C@@H](c1ccc(O)c(OC)c1)O2` (stereo not given in full): the Trolox equivalent antioxidant capacity (TEAC) in data set [2] stood at 2.
With `COc1cc([C@@H]2CC(=O)c3c(cc(O)c(C/C=C(\C)CCC=C(C)C)c3O)O2)ccc1O`, the IC50 in data set [1] was determined as 30.2 µM. Also, the Trolox equivalent antioxidant capacity (TEAC) in data set [2] came to 0.8. Besides, the Activity in data set [3] turned out to be 73%; in data set [4] it was 100%; in data set [5], 2%.
On to `CC(C)=CCC/C(C)=C/Cc1c(O)cc2c(c1O)C(=O)C[C@@H](c1ccc(O)cc1)O2` [BONANNIONE A], for which, in data set [2], the Trolox equivalent antioxidant capacity (TEAC) stood at 0.4. The Activity came out at 95% in data set [3], 97% in data set [4] and 9% in data set [5].
